Results published in ChEMBL document CHEMBL1138033, “S-alkylated homocysteine derivatives: new inhibitors of human betaine-homocysteine S-methyltransferase” (J Med Chem, 2006).

Key:
[1] = target: T1, Betaine--homocysteine S-methyltransferase 1 (Homo sapiens) (UniProt Q93088); test: Inhibition of human BHMT at 20 uM
T1 sequence (whole entry): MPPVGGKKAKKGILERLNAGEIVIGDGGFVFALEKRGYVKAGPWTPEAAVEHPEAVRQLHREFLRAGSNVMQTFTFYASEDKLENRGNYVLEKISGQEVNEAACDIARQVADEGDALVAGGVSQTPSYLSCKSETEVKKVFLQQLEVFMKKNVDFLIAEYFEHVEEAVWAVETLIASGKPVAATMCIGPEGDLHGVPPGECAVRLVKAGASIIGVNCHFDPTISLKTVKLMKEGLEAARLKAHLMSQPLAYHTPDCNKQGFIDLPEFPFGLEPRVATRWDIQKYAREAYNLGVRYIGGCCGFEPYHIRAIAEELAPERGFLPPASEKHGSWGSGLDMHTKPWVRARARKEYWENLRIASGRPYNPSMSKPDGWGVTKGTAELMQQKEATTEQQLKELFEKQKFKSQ
In short: (§1)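 Recombinant human BHMT (0.2 µM) premixed with inhibitor, then 100 µM D,L-homocysteine and 250 µM N-methyl-¹⁴C-betaine (0.05 µCi) added; 50 mM K-phosphate pH 7.5, 10 mM β-mercaptoethanol, 37°C for 30 min. Radiolabel incorporation read against enzyme-free blanks; triplicates, percent relative to no-inhibitor control.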

[2] = target: T1, Betaine--homocysteine S-methyltransferase 1 (Homo sapiens); test: Inhibition of human BHMT at 1 uM; in short: as §1
[3] = target: T2, Betaine--homocysteine S-methyltransferase 1 (Homo sapiens, UniProt Q93088); test: Inhibition of human BHMT
T2 sequence (Q93088 whole entry): T1 sequence (whole entry)
In short: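 Recombinant human BHMT (0.2 µM) mixed with inhibitor at ten concentrations, then 1 mM D,L-homocysteine and 2 mM betaine (¹⁴C-methyl labelled, 0.15 µCi) added in 50 mM K-phosphate pH 7.5 with 10 mM β-mercaptoethanol; 30 min at 37°C. Enzyme-free blanks subtracted. IC50 by nonlinear regression; points in duplicate, three independent assays.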

Row | Compound | inhibition [1] | inhibition [2] | IC50 [3]
1 | NC(CC[S+]([O-])CC(N)C(=O)O)C(=O)O (stereo not given) | 9.5% | – | –
2 | C=CCSCCC(N)C(=O)O (racemic) | 0% | – | –
3 | NC(CCS(=O)(=O)CCCCC(=O)O)C(=O)O (racemic) | 28.8% | – | –
4 | N[C@@H](CSCCCCC(=O)O)C(=O)O | 0% | – | –
5 | NC(CCSCC[S+]([O-])CC(=O)O)C(=O)O (racemic) | 89.8% | 55.3% | –
6 | NC(CCSCCCCP(=O)(O)O)C(=O)O (racemic) | 97.8% | 74% | 5.7 µM
7 | NC(CCSSCCC(=O)O)C(=O)O (racemic) | 30% | 0% | –
8 | NC(CCSCCOCP(=O)(O)O)C(=O)O (racemic) | 25.5% | – | –
9 | NC(CCSc1cccc(C(=O)O)c1)C(=O)O (racemic) | 12.8% | – | –
10 | NC(CCSCCCC(=O)O)C(=O)O (racemic) | 20.1% | – | –
11 | NC(CC[S+]([O-])CCCCC(=O)O)C(=O)O (racemic) | 97.3% | 67.8% | 5 µM
12 | NC(CCSCC(N)C(=O)O)C(=O)O (stereo not given) | 18.8% | – | –
13 | NC(CCSc1ccccc1C(=O)O)C(=O)O (racemic) | 42.5% | – | –
14 | NC(CCSCCSCC(=O)O)C(=O)O (racemic) | 100% | 96.8% | 0.096 µM
15 | NC(CCSCCCCC(=O)O)C(=O)O (racemic) | 100% | 98.3% | –
16 | COC(=O)C(N)CCSCC(=O)NCP(=O)(O)O (racemic) | 0% | – | –
17 | NC(CCSCc1ccc(CC(=O)O)cc1)C(=O)O (racemic) | 10.1% | – | –
18 | NC(CCSSCCC(N)C(=O)O)C(=O)O (stereo not given) | 0% | – | –
19 | NC(CCSCCCCCC(=O)O)C(=O)O (racemic) | 100% | 99.9% | 0.2 µM
20 | NC(CCSCC(=O)NCP(=O)(O)O)C(=O)O (racemic) | 8.8% | – | –
21 | NC(CCSc1ccc(C(=O)O)cc1)C(=O)O (racemic) | 98.6% | 84.8% | 7 µM
22 | CSCSCCC(N)C(=O)O (racemic) | 20.5% | – | –
